# Source: PubChem BioAssay (The Scripps Research Institute Molecular Screening Center)
# HGIII-sPLA2 inh – Blocks human group III sPLA2 activity. AID 743126. QFRET BODIPY PC-A2 liposome hydrolysis, fluorescence. Q9NZ20. 370,000 compounds, 0.56% hits. inhibition, % at 12.2 µM;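 active means inhibition above mean plus 3 SD of compounds lying within the high and low control bounds, cut at about 19% in these data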;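 further: 0% = median of test compound wells and 100% = no enzyme DMSO wells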
# TbMetRS inhib – Trypanosoma brucei MetRS inhibition. 360,000 compounds, 0.4% hits. AID 624268. inhibition, % at 11.9 µM. purified T. brucei MetRS, ATP depletion, Kinase-Glo luminescence;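 active means inhibition above a per-plate cutoff of the control wells' mean inhibition plus 3 SD, cut at about 5.5% in these data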;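 further: 0% = DMSO wells median and 100% = median of wells with control inhibitor compound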
#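 technique = Kinase-Glo luminescence, ATP depletion format | system = purified MetRS (methionyl-tRNA synthetase) enzyme from Trypanosoma brucei | timing = 15 min preincubation, 2 h reaction, all 25 °C | evaluation = percent inhibition versus plate control medians | dosing = single dose, 11.9 µM final nominal, 0.9% final DMSO | also added = substrates ATP, L-methionine and bulk Escherichia coli tRNA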
# PLC-beta3 inh – inhibitors of human phospholipase C beta3 | Q01970 | Purified PLC-beta3, fluorogenic substrate, fluorescence | inhibition, % at 12.2 µM | 370,000 compounds, 0.18% hits;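 further: 0% = median of compound wells on plate and 100% = full blocker control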
# Target sequence (Q01970 whole entry, looked up): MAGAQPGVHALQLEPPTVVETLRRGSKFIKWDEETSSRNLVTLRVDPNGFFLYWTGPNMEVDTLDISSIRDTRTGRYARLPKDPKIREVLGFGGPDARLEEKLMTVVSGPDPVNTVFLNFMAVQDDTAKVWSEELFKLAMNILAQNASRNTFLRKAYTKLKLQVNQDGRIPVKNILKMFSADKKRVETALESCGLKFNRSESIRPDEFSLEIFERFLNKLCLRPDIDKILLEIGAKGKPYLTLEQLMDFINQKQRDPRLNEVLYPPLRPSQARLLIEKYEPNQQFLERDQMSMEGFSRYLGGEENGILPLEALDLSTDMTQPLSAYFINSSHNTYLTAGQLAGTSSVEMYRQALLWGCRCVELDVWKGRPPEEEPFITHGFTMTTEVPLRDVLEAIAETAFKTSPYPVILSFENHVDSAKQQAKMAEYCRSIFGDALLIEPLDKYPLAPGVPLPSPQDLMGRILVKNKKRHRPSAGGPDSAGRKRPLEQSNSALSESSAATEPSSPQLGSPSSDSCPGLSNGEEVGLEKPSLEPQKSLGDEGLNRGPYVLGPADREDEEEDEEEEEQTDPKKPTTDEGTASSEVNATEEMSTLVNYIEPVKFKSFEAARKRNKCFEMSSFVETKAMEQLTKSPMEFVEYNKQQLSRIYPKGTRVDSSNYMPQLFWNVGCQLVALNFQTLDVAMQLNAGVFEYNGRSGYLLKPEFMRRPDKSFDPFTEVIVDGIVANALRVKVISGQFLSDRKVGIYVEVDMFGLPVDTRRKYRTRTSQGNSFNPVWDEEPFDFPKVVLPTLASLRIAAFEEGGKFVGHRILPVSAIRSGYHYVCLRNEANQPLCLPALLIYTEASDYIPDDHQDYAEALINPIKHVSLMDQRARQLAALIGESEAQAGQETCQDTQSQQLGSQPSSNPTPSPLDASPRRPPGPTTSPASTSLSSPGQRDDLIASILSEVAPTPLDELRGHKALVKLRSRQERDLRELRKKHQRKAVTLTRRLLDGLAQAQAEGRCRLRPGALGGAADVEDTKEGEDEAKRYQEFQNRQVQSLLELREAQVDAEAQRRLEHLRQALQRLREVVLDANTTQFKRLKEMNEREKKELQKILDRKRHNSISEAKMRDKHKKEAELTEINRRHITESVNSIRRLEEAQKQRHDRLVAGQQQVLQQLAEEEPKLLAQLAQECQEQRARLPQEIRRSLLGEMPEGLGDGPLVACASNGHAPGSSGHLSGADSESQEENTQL
# PLCg1 inh – PLC-gamma1 (human) inhibition, primary screen. inhibition, % at 12.2 µM. AID 720700. P19174. purified PLC-gamma1, fluorogenic substrate, fluorescence. 370,000 compounds, 0.84% hits; in the data active means inhibition above about 9.5%
# PLCg1 ctr – counter-screen for PLC-beta3 inhibitors: inhibitors of human PLC-gamma1 | inhibition, % at 12.3 µM | 3,300 compounds, 3.1% hits | AID 743258 | shares compounds with PLCg1 inh | purified PLC-gamma1, fluorogenic substrate, fluorescence; in the data active means inhibition above about 9.5%
# PLCb3 confirm – human PLC-beta3 inhibition, confirmation | shares compounds with PLCg1 inh | purified PLC-beta3, fluorogenic substrate fluorescence | inhibition, % at 12.3 µM | 3,300 compounds, 1% hits | AID 743261
# An asterisk follows results filed as active; / = no result given. Compounds with a hit are over-represented: about 1.9% of the library has one in this group of screens. Unless noted, no stated cut-off is given here; in the data, active means inhibition above about 11%; inactive means the rest.
SMILES,HGIII-sPLA2 inh,TbMetRS inhib,PLC-beta3 inh,PLCg1 inh,PLCg1 ctr,PLCb3 confirm
COc1ccc(OCc2nc3ccccc3[nH]2)cc1,-2,1,4,1,/,/
Oc1ccc(-c2csc(Nc3ccccn3)n2)cc1O,13,-1,-28,-21,/,/
Cc1[nH]n(-c2ccccc2)c(=O)c1C(=O)c1ccccc1,2,0,2,4,/,/
C#CCOc1ccc(Br)cc1C(c1c(C)[nH][nH]c1=O)c1c(C)[nH][nH]c1=O,-62,-1,-2,62*,-3,-1
CCc1nnc(NC(=O)CCC(=O)N2CCN(CCOc3ccc(C)cc3)CC2)s1,1,-1,14*,6,-6,-4
Clc1ccc(CN2CCN(c3ncc(Cc4ccccc4)cn3)CC2)cc1,-7,/,-2,1,/,/
COC(=O)c1ccc(NC(=O)CN2CCN(c3ccccn3)CC2)cc1,10,0,-87,9.9*,-4,-3
COC(=O)[C@]12C[C@H](CC(=O)NCCc3ccccc3OC)C(=O)N(CCc3ccc(OC)c(OC)c3)C1=C[C@H](COCc1ccccc1)O[C@@H]2C,-4,/,6,13*,-4,-1
O=C(C[n+]1cccc(/C=N/O)c1)N1CCCCCC1,3,-1,2,-1,/,/
O=C1CCCc2oc3ccc(NS(=O)(=O)c4cccc5cccnc45)cc3c21,-18,-1,-1,-1,/,/
COC(=O)Cc1nnn2c1CC(OC)c1cc(Br)ccc1-2 (stereo not given),1,/,-4,-3,/,/
CCn1c(SCc2c(F)cccc2F)nc2sc3c(c2c1=O)CCCC3,-1,/,3,0,/,/
COc1cc(OC)c(C(=O)Oc2ccc3c(c2)OCO3)cc1OC,2,0,4,11*,8,3
COc1ccc2c(c1)[C@@H](NC(=O)c1ccncc1)[C@H](C)[C@H]2c1ccccc1,0,/,4,3,/,/
CC(C)C[C@H](NC(C)(C)C(=O)NC1CCCCC1)C(=O)NCCc1c[nH]c2ccccc12,-53,/,-2,2,/,/
CCSc1cc(C)nc2ncnn12,10,0,14*,13*,-13,-6
Cc1cccc(OCC(=O)N(C)CCc2ccccn2)c1,3,0,11*,8,-4,1
C/C=C/C(=O)OCC(=O)Nc1ccccc1Br,5,-1,0,9.6*,-6,-1
CCOC(=O)CC[C@@]1(C(=O)OCC)C[C@@H](CC(=O)N2CCN(C(=O)c3ccco3)CC2)C(=O)N2CCCC=C21,3,/,-1,3,/,/
O=C(NCc1ccc(OC(F)(F)F)cc1)C1CC2Cn3c(nc4ccccc43)C2N1Cc1ccccc1 (stereo not given),1,0,0,-1,/,/
Cc1cccc(NNC(=S)Nc2ccccc2)c1,15,0,-2,3,/,/
COc1ccccc1CNC(=O)CCc1ccccc1,1,0,0,10*,4,0
Cc1nc2ccc(S(=O)(=O)NCC(=O)NCc3ccc4c(c3)OCO4)cc2s1,9,-1,12*,5,-8,-4
CCCCn1nnnc1C1c2ccccc2OCC(=O)N1Cc1ccc2c(c1)OCO2 (stereo not given),-3,/,0,0,/,/
CC(C)(C)OC(=O)N1CCN(C(=O)c2[nH]cnc2C(=O)Nc2cccc(Cl)c2)CC1,5,0,1,9.7*,-5,-3
SMILES,HGIII-sPLA2 inh,TbMetRS inhib,PLC-beta3 inh,PLCg1 inh,PLCg1 ctr,PLCb3 confirm
COc1ccc(CN(CCN2CCOCC2)C(=O)c2ccc(F)cc2F)cc1OC,0,/,1,-3,/,/
O=C(Cc1ccccc1)NC1CCCc2c1cnn2-c1ccc(F)cc1F (stereo not given),15,/,-1,3,/,/
Cc1cc(C(=O)O[C@@H]2CCC[C@@]3(C(=O)N(Cc4ccccc4)c4ccccc43)[C@H]2NC(=O)CCc2ccccc2)no1,5,/,5,3,/,/
CCOc1ccc(N2CC(C(=O)Nc3nnc(Cc4ccc(OC)cc4)s3)CC2=O)cc1 (stereo not given),-7,0,-2,16*,-6,-4
O=C(Nc1ccc(F)cc1)OCc1cn(Cc2cc(F)ccc2F)nn1,-6,/,-5,0,/,/
NC(=O)c1ccc(NS(=O)(=O)c2ccc(Br)s2)cc1,-6,0,-2,9.7*,-4,-3
CCCCN(C)C(=O)C1CCN(S(=O)(=O)c2ccc3[nH]c(=O)oc3c2)CC1,-3,/,1,-1,/,/
CCOc1ccc(N(CC(=O)NC2CCCC2)C(=O)CCC(=O)Nc2ccccn2)cc1,-6,-1,1,1,/,/
COc1cc(OC)cc(-c2c(-c3cccs3)c3cc(-c4ccc5cc[nH]c5c4)ccc3n2C)c1,17,0,-316,-214,/,/
Cc1cccc(CN2CCSc3sccc3C2=O)c1,-1,0,-2,13*,-5,-6
CN1C2=N[C@H](c3ccc(Br)cc3)CC(=O)N2/C(=C\c2ccccc2)[C@@H]1c1ccccc1,-17,/,-3,-4,/,/
Cc1cccc(NC2=C(Cl)C(=O)OC2OC(C)C)c1 (stereo not given),6,0,7,10*,6,1
CCN(CC)c1ccc(C=Nn2c(-c3ccc(F)cc3)n[nH]c2=S)c(O)c1,-8,/,-52,-31,/,/
CC(O)Cc1cn(CC(=O)N2CCN(C(=O)OC(C)(C)C)CC2)nn1 (stereo not given),6,-1,8,13*,-8,-2
CCc1nc2sc3c(c2c(=O)n1N)CCC3,8,-1,1,11*,-3,-3
O=C(CCN1C(=O)/C(=C\c2ccco2)SC1=S)Nc1ccc(C(=O)O)c(O)c1,-18,1,-7,37*,14*,-25
Cc1ccc(C)c(OCc2nc(-c3cccnc3)no2)c1,-2,0,0,9.8*,-6,-9
COC(=O)[C@]12CCCCC=C1N(Cc1ccc(OC)cc1)C(=O)[C@@H]2CC(=O)NCc1cccc(C(F)(F)F)c1,-23,/,-3,1,/,/
O=C(CCC1CCCN(C(=O)c2cncs2)C1)NCc1ccc(F)c(F)c1 (stereo not given),10,-1,5,10*,-7,-5
Cc1ccc(S(=O)(=O)CCC(=O)Nc2nc(-c3ccncc3)cs2)cc1,2,0,-6,13*,3,-6
Cc1ccc(NC(=O)CSc2ncn[nH]2)cc1,-17,0,4,0,/,/
COC(=O)c1c(-c2c(Cl)cccc2Cl)noc1C(=O)NNC(=O)N(C)C,0,0,1,9.8*,4,-1
CC1(C)CC(=O)C(C2=NC3(CCCCCC3)Cc3ccccc32)=C(O)C1,8,2,2,10*,3,4
